An excerpt weighted towards active compounds, which were near 1.1% of everything screened.
G6PDH counter: L. mesenteroides G6PDH inhibitors, counter-screen for G6PDH-coupled screening assays, biochemical, Leuconostoc mesenteroides enzyme. Purified L. mesenteroides G6PDH, diaphorase/resazurin coupled fluorescence, 45 min. inhibition, % at 5 µM. actives 0.12% (n = 200,000); in the data active means inhibition above about 50%
PMI act: activators of human PMI, primary screen, biochemical, fluorescence intensity, near-Km mannose 6-phosphate; purified human PMI, coupled resazurin fluorescence, 20 min; active compounds read high; 1 = vehicle control, 0 substrate-free wells; actives 0.005% (n = 190,000); activation factor at 20 µM; AID 1214, 2008; Mannose-6-phosphate isomerase (Homo sapiens), P34949;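 active means activation factor of 2 or more at 20 µM, relative to plate controls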
Target sequence (P34949 whole entry, looked up): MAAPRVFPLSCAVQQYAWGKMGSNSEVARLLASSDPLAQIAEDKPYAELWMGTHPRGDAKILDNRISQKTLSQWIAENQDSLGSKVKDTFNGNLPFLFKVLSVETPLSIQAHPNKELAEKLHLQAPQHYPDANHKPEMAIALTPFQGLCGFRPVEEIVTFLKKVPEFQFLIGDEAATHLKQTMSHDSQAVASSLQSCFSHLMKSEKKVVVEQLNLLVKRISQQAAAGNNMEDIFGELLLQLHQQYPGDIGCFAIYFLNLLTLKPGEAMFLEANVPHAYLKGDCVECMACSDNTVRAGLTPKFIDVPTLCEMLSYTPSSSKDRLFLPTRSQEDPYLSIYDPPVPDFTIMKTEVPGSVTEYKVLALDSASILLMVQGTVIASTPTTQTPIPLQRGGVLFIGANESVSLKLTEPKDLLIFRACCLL
PMI act satM6P: human PMI activators, high substrate, primary screen, biochemical, fluorescence intensity, near-saturating mannose 6-phosphate; coupled PMI enzyme assay, resazurin fluorescence, 20 min; active compounds read high; 1 = untreated enzyme, 0 = substrate-free blank; Mannose-6-phosphate isomerase (Homo sapiens), P34949; activation factor at 20 µM; actives 0.34% (n = 190,000);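 active means activation factor of 2 or more at 20 µM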
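Technique: Diaphorase-driven resazurin-to-resorufin fluorescence, excitation 544, emission 590 nm | Assay system: Human PMI in coupled enzyme assay | Times: Enzyme reaction with compound 20 min at room temperature | Medium: HEPES-buffered pH 7.4 with magnesium and detergent | Reagent: Mannose-6-phosphate 1.0 mM (near-saturating) plus 0.22 mM NADP+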
Diaph inh CS: diaphorase inhibitors and chemical oxidizers, primary screen, counter-screen for diaphorase-coupled primary assays, biochemical, uHTS, resorufin fluorescence | diaphorase resazurin-to-resorufin fluorescence, NADH, 16 min; bacterial (C. kluyveri) enzyme, not human | inhibition, % at 20 µM | actives 0.69% (n = 190,000) | AID 1217, 2008;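 active means primary screen inhibition at 20 µM above a set limit, cut at about 50% in these data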;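 further: plate controls were DMSO with full reaction for no effect and wells lacking NADH for full effect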
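Test system: bacterial diaphorase enzyme (C. kluyveri); Quantity: 0.14 U/mL diaphorase, enzyme working solution; Times: reaction incubation of 16 min at room temperature; Measured by: fluorescence of resorufin formed from resazurin, Ex 544/Em 590 nm; Benchmarks: positive control minus NADH, DMSO neutral control.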
Diaph act CS: compounds boosting diaphorase resazurin reduction – biochemical, uHTS, resorufin fluorescence, counter-screen for diaphorase-coupled primary assays, primary screen; AID 1229, 2008; Diaphorase/resazurin coupled assay, 16 min; active compounds read high; 1 = vehicle wells, 0 = NADH-free wells; actives 0.005% (n = 190,000); activation factor at 20 µM;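 active means diaphorase activity raised at least twofold by the compound at 20 µM; inactive means activation factor below 2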
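Test system: Clostridium kluyveri diaphorase, purified enzyme. Buffer or medium: 50 mM HEPES pH 7.4 buffer plus MgCl2 and Tween 20. Also added: 0.114 mM NADH and 0.1 mM resazurin, final amounts. Dosing: compound 20 µM once, DMSO 1%. Schedule: 16 min enzyme reaction, ambient temperature. Detection: fluorescence of resorufin, 544 nm excitation, 590 nm emission.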
Starred values were filed as active, the others as inactive.

How did CCC(=O)NC(c1ccc(OC)c(OC)c1)c1cc(Cl)c2cccnc2c1O (stereo unspecified) do in these assays?
G6PDH counter: 14; PMI act: 0.9; PMI act satM6P: 0.6; Diaph inh CS: 25; Diaph act CS: 0.8

Results for Oc1ccc2ccccc2c1CNc1cnc2ccccc2c1 ?
G6PDH counter: 25; PMI act: 0.5; PMI act satM6P: 0.6; Diaph inh CS: 60*; Diaph act CS: 0.4

How did Cc1ccc(C(=O)N2CCN(c3ccccc3Cl)CC2)cc1[N+](=O)[O-] do in these assays?
G6PDH counter: -6; PMI act: 0.9; PMI act satM6P: 0.9; Diaph inh CS: 13; Diaph act CS: 0.9

How did COc1cc(CN2CCN(Cc3ccc(SC)cc3)CC2)cc(OC)c1O do in these assays?
G6PDH counter: 58*; PMI act: 0.6; PMI act satM6P: 0.4; Diaph inh CS: 40; Diaph act CS: 0.6

How did Cc1c(C(C)(C)C)c(C=S)n2ccccc12 do in these assays?
G6PDH counter: 3; PMI act: 1.6; PMI act satM6P: 2*; Diaph inh CS: 14; Diaph act CS: 0.9

What do the screens show for `Cc1ccc(C(=O)O)cc1-c1ccc(/C=C2\SC(=O)N(CC(=O)Nc3ccccc3)C2=O)o1`?
G6PDH counter: 9; PMI act: 1.1; PMI act satM6P: 1; Diaph inh CS: 57*; Diaph act CS: 0.4

Results for Cc1ccc2cc3c(N)c(C(=O)N4CC(=O)Nc5ccccc54)sc3nc2c1 ?
G6PDH counter: 2; PMI act: 1.3; PMI act satM6P: 2.1*; Diaph inh CS: 12; Diaph act CS: 0.9

How did CCn1ncc([C@@H]2C[C@H]3CN(Cc4cccc(Cl)c4)C(=O)[C@]34CCCN24)c1C do in these assays?
G6PDH counter: 14; PMI act: 1; PMI act satM6P: 1; Diaph inh CS: 5; Diaph act CS: 1

Results for Cc1nnsc1C(=O)NC(C)C12CC3CC(CC(C3)C1)C2 (stereo unspecified) ?
G6PDH counter: 4; PMI act: 1; PMI act satM6P: 1; Diaph inh CS: 6; Diaph act CS: 0.9

Results for Cc1ccc([N+](=O)[O-])c2cccnc12 ?
G6PDH counter: 4; PMI act: 1.1; PMI act satM6P: 0.9; Diaph inh CS: 6; Diaph act CS: 0.9

What do the screens show for `COc1cc(/C=N/Nc2ccccc2)ccc1OC(=O)c1cccs1`?
G6PDH counter: -7; PMI act: 1.5; PMI act satM6P: 2.2*; Diaph inh CS: 6; Diaph act CS: 0.9

Results for CCCCn1c(N)c(C(=S)NC(=O)CC(C)C)c(=O)n(C)c1=O ?
G6PDH counter: -8; PMI act: 1; PMI act satM6P: 1; Diaph inh CS: 59*; Diaph act CS: 0.4

How did CC(C)(C)N/N=C/c1c(O)n(-c2ccc(Cl)cn2)c(=O)c2ccccc12 do in these assays?
G6PDH counter: 19; PMI act: 1.9; PMI act satM6P: 2.5*; Diaph inh CS: 11; Diaph act CS: 0.9

What do the screens show for `COC(=O)C(C(C)=O)C1=C/C(=N\S(=O)(=O)c2ccc(C)cc2)c2ccccc2C1=O` (stereo unspecified)?
G6PDH counter: 46; PMI act: 0.8; PMI act satM6P: 0.8; Diaph inh CS: 38; Diaph act CS: 0.6

Results for O=C(NCc1ccccn1)Nc1cccc(NC(=O)NCc2ccccn2)c1 ?
G6PDH counter: 8; PMI act: 0.9; PMI act satM6P: 0.8; Diaph inh CS: 5; Diaph act CS: 1

How did COc1ccccc1NC(=S)NC1CCC(CC2CCC(NC(=S)Nc3ccccc3OC)CC2)CC1 (stereo unspecified) do in these assays?
G6PDH counter: -7; PMI act: 1; PMI act satM6P: 1.1; Diaph inh CS: 2; Diaph act CS: 1

What do the screens show for `COc1ccccc1NC(=O)Nc1ccc(F)c(F)c1`?
G6PDH counter: 10; PMI act: 0.9; PMI act satM6P: 0.9; Diaph inh CS: 5; Diaph act CS: 1

What do the screens show for `CCN(CC)S(=O)(=O)c1ccc2c(c1)c(=O)c(C(=O)NCc1ccco1)cn2C`?
G6PDH counter: 2; PMI act: 1; PMI act satM6P: 1; Diaph inh CS: 11; Diaph act CS: 0.9

How did Cc1nn(Cc2ccc(Cl)cc2Cl)c(C)c1NC(=O)NC12CC3CC(CC(C3)C1)C2 do in these assays?
G6PDH counter: 4; PMI act: 0.9; PMI act satM6P: 0.9; Diaph inh CS: 16; Diaph act CS: 0.8

What do the screens show for `Cc1ccc(N/N=C/c2c(O)cc(C)oc2=O)cc1`?
G6PDH counter: 3; PMI act: 1.4; PMI act satM6P: 2.2*; Diaph inh CS: 20; Diaph act CS: 0.8

What do the screens show for `CCCN(CC1CC1)c1nc(N)c2c(N)nc(OC)cc2c1C#N`?
G6PDH counter: 28; PMI act: 0.5; PMI act satM6P: 0.6; Diaph inh CS: 52*; Diaph act CS: 0.5

What do the screens show for `Oc1c(CN2CCOCC2)cc(-c2ccccc2)cc1CN1CCOCC1`?
G6PDH counter: 5; PMI act: 1; PMI act satM6P: 1; Diaph inh CS: 8; Diaph act CS: 0.9

How did CC(C)c1nc2c(c(=O)c3ccccc3n2C)c(=O)n1-c1ccc(F)cc1 do in these assays?
G6PDH counter: 0; PMI act: 1.1; PMI act satM6P: 1; Diaph inh CS: 22; Diaph act CS: 0.8

Results for O=C(CSc1nnc(CCCN2C(=O)c3cccc4cccc(c34)C2=O)n1-c1ccccc1)N1CCN(CCO)CC1 ?
G6PDH counter: -13; PMI act: 0.8; PMI act satM6P: 0.9; Diaph inh CS: 59*; Diaph act CS: 0.4

What do the screens show for `Cc1ccc(NC(=S)Nc2cccc3cnccc23)cc1`?
G6PDH counter: 32; PMI act: 0.2; PMI act satM6P: 0.3; Diaph inh CS: 49; Diaph act CS: 0.5

How did C=CCNC(=S)Nc1sc2c(c1C(=O)OCC)CC(C)(CC)OC2 (stereo unspecified) do in these assays?
G6PDH counter: 0; PMI act: 0.8; PMI act satM6P: 0.9; Diaph inh CS: 22; Diaph act CS: 0.8

What do the screens show for `O=C(CO/N=C\c1ccccc1)Nc1ccccc1C(=O)N1CCOCC1`?
G6PDH counter: 6; PMI act: 1.1; PMI act satM6P: 1.1; Diaph inh CS: -2; Diaph act CS: 1
